Experimental data published in ChEMBL document CHEMBL1152649, “Synthesis, cytotoxicity and human telomerase inhibition activities of a series of 1,2-heteroannelated anthraquinones and anthra[1,2-d]imidazole-6,11-dione homologues” (2009).

Experiments:
[1] = system: MDA-MB-468; experiment: Growth inhibition of human MDA-MB-468 cells; assay type: functional
Method in brief: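 NCI 60 cancer cell line screen run per the Developmental Therapeutics Program protocol. Dose–response curves were plotted against log10 drug concentration for each cell line within its subpanel, and mean graph midpoint values were calculated.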

[2] = system: SR; experiment: Growth inhibition of human SR cells; assay type: functional
Method in brief: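 Assayed in the NCI 60 human cancer cell line panel under the Developmental Therapeutics Program protocol. For each line, dose–response curves were plotted against log10 drug concentration. In the one-dose screen at 10^-5 M, growth was given as percent of untreated control cells, and mean graph midpoint values were averaged.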

[3] = read-out: LC50 (the source's name)

## CCc1nc2ccc3c(c2[nH]1)C(=O)c1ccccc1C3=O
[1]
  GI50: 8.29 µM
  TGI: > 100 µM
[1]; [3]
  CC50: > 100 µM
[2]
  GI50: 6.71 µM
  TGI: > 100 µM
[2]; [3]
  CC50: > 100 µM
